Measured values from ChEMBL document CHEMBL1156809, “Synthesis and anticonvulsant activities of (R)-N-(4'-substituted)benzyl 2-acetamido-3-methoxypropionamides” (J Med Chem, 2010).
Active and inactive are the calls of the source. The rule behind the calls is not given here.

Columns and labels:
Mus musculus [1] = experiment: Anticonvulsant activity in ip dosed albino CF1 mouse seizure model assessed as protection against hind limb extension by MES test; type: functional; details: albino CF1, Hindlimb
Summary of the method: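 Maximal electroshock seizure test run by the NINDS ASP (Stables and Kupferberg procedures). Compounds were given intraperitoneally to mice, and the ED50 for seizure protection is reported in mg/kg.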

[2] = Neurological toxicity in ip dosed albino CF1 mouse assessed as neurological impairment by rotarod test; type: organism-based; details: in vivo
Summary of the method: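 Neurological impairment was measured with the rotorod test in mice dosed intraperitoneally. The median dose (TD50, mg/kg) was determined only for compounds with significant MES activity.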

Mus musculus [3] = experiment: Protective index, ratio of TD50 for ip dosed albino CF1 mouse to ED50 for ip dosed albino CF1 mouse; type: functional
Summary of the method: (§1)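 Protective index was calculated as TD50/ED50 for the same species and route: mouse ip (rotorod TD50, MES ED50) and rat po.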

Rattus norvegicus [4] = experiment: Anticonvulsant activity in po dosed albino Sprague-Dawley rat seizure model assessed as protection against hind limb extension by MES test; type: functional; details: Hindlimb
Summary of the method: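 MES seizure protection was tested in Sprague Dawley rats dosed orally, through the NINDS ASP. The ED50 is expressed in mg/kg.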

[5] = Behavioral toxicity in po dosed albino Sprague-Dawley rat; type: organism-based; details: in vivo
Summary of the method: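 Behavioral toxicity was recorded as observed effects in rats after oral administration, within the NINDS ASP screen.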

Rattus norvegicus [6] = experiment: Protective index, ratio of TD50 for po dosed albino Sprague-Dawley rat to ED50 for po dosed albino Sprague-Dawley rat; type: functional; summary of the method: as §1
Mus musculus [7] = experiment: Anticonvulsant activity against subcutaneous metrazole-induced seizures in albino CF1 mouse at 300 mg/kg, ip after 0.5 hrs; type: functional, organism-based; parameters: dose 300 mg/kg
Summary of the method: (§2)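 Subcutaneous Metrazol seizure test under the NINDS ASP, using ip dosing to mice, typically at 300 mg/kg. Protection was assessed at 0.5 and 4 h.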

Rattus norvegicus [8] = experiment: Anticonvulsant activity against subcutaneous metrazole-induced seizures in albino Sprague-Dawley rat at 300 mg/kg, ip after 0.5 hrs; type: functional, organism-based; parameters: dose 300 mg/kg
Mus musculus [9] = experiment: Anticonvulsant activity against subcutaneous metrazole-induced seizures in albino CF1 mouse at 300 mg/kg, ip after 4 hrs; type: functional, organism-based; parameters: dose 300 mg/kg; summary of the method: as §2
Rattus norvegicus [10] = experiment: Anticonvulsant activity against subcutaneous metrazole-induced seizures in albino Sprague-Dawley rat at 300 mg/kg, ip after 4 hrs; type: functional, organism-based; parameters: dose 300 mg/kg
Rattus norvegicus [11] = experiment: Anticonvulsant activity against in ip dosed albino Sprague-Dawley rat hippocampal kindled seizure model assessed as after-discharge duration after 0.5 hrs; type: functional, Hippocampus
Summary of the method: (§3)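 Rats were given compounds intraperitoneally in the rapid hippocampal kindling model under the NINDS ASP. Racine seizure score and after-discharge duration (sec) were recorded before and after dosing. Where determined, ED50 (mg/kg) is given with an interval.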

Rattus norvegicus [12] = experiment: Anticonvulsant activity against in ip dosed albino Sprague-Dawley rat hippocampal kindled seizure model assessed as decrease in seizures after 0.5 hrs; type: functional; details: Hippocampus; summary of the method: as §3

Structure (SMILES) | ED50 (Mus musculus [1]) | TD50 [2] | PI (Mus musculus [3]) | ED50 (Rattus norvegicus [4]) | TD50 [5] | PI (Rattus norvegicus [6]) | Activity (Mus musculus [7]) | Activity (Rattus norvegicus [8]) | Activity (Mus musculus [9]) | Activity (Rattus norvegicus [10]) | Time (Rattus norvegicus [11]) | ED50 (Rattus norvegicus [12])
COC[C@@H](NC(C)=O)C(=O)NCc1ccc(Br)cc1 | 8.7 mg/kg | 30 mg/kg | 3.5 | 4.9 mg/kg | 300 mg/kg | 61 | inactive | inactive | inactive | inactive | – | –
COC[C@@H](NC(C)=O)C(=O)NCc1ccc(C#N)cc1 | 150 mg/kg | > 500 mg/kg | >3.3 | > 30 mg/kg | > 30 mg/kg | – | inactive | inactive | inactive | inactive | – | –
COC[C@@H](NC(C)=O)C(=O)NCc1cccc(F)c1 | – | – | 6.7 | – | > 400 mg/kg | >58 | inactive | inactive | inactive | inactive | – | –
COCCCc1ccc(CNC(=O)[C@@H](COC)NC(C)=O)cc1 | 20 mg/kg | 62 mg/kg | 3.1 | – | > 500 mg/kg | >32 | inactive | inactive | inactive | inactive | 21 s | –
COCc1ccc(CNC(=O)[C@@H](COC)NC(C)=O)cc1 | 73 mg/kg | – | 2.3 | – | > 500 mg/kg | >11 | inactive | inactive | inactive | inactive | 12 s | 87 mg/kg
COC[C@@H](NC(C)=O)C(=O)NCc1ccccc1 [LACOSAMIDE] | – | – | 6 | – | > 500 mg/kg | >130 | inactive | inactive | inactive | inactive | 0 s | –
COC[C@@H](NC(C)=O)C(=O)NCc1ccc(C)cc1 | 11 mg/kg | 31 mg/kg | 3 | 8.1 mg/kg | > 500 mg/kg | >62 | inactive | inactive | inactive | inactive | – | –
COC[C@@H](NC(C)=O)C(=O)NCc1ccc(F)cc1 | – | – | 6.7 | – | 125 mg/kg | >48 | inactive | inactive | inactive | inactive | – | –
COCC#Cc1ccc(CNC(=O)[C@@H](COC)NC(C)=O)cc1 | 10 mg/kg | 15 mg/kg | 1.5 | 18 mg/kg | 100 mg/kg | 5.5 | inactive | inactive | inactive | inactive | – | –
COC[C@@H](NC(C)=O)C(=O)NCc1ccc(N=[N+]=[N-])cc1 | 8.4 mg/kg | – | – | – | > 250 mg/kg | >64 | inactive | inactive | inactive | inactive | 0 s | 6 mg/kg
COC[C@@H](NC(C)=O)C(=O)NCc1ccc(Cl)cc1 | 5 mg/kg | 28 mg/kg | 5.6 | 1 mg/kg | > 200 mg/kg | >200 | inactive | inactive | inactive | inactive | 2 s | –
O=C1NC(=O)C(c2ccccc2)(c2ccccc2)N1 [PHENYTOIN] | – | – | – | – | – | – | inactive | inactive | inactive | inactive | 51 s | –
CCCC(CCC)C(=O)[O-].[Na+] [VALPROATE SODIUM] | 270 mg/kg | – | – | – | – | – | inactive | inactive | inactive | inactive | – | 210 mg/kg
C=Cc1ccc(CNC(=O)[C@@H](COC)NC(C)=O)cc1 | 3.5 mg/kg | 16 mg/kg | 4.6 | 7.6 mg/kg | – | >20 | inactive | inactive | inactive | inactive | 0 s | –
CCCc1ccc(CNC(=O)[C@@H](COC)NC(C)=O)cc1 | 8.5 mg/kg | 13 mg/kg | 1.5 | < 30 mg/kg | > 30 mg/kg | – | inactive | inactive | inactive | inactive | – | –
COC[C@@H](NC(C)=O)C(=O)NCc1ccc(OC(F)(F)F)cc1 | 3.6 mg/kg | 13 mg/kg | 3.6 | 1.7 mg/kg | 63 mg/kg | 37 | inactive | inactive | inactive | inactive | – | –
COC[C@@H](NC(C)=O)C(=O)NCc1ccc(I)cc1 | 16 mg/kg | 41 mg/kg | 2.6 | 12 mg/kg | > 500 mg/kg | >43 | inactive | inactive | inactive | inactive | 0 s | 12 mg/kg
